In ChEMBL document CHEMBL3875214, “Quercetin-glutamic acid conjugate with a non-hydrolysable linker; a novel scaffold for multidrug resistance reversal agents through inhibition of P-glycoprotein” (Bioorg Med Chem, 2017):
Calls of active or inactive are those of the source. No cut-off for these calls is given here.

How the values were obtained:
[1] = Antioxidant activity assessed as DPPH radical scavenging activity; type: functional
[2] = Stability in human MES-SA cells assessed as reduction in quercetin release up to 100 uM by HPLC analysis; type: ADME, cell-based
Procedure, shortened: (§1)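 MES-SA or MES-SA/Dx5 cells were incubated with compound for up to 48 h (0, 24, 48 h). Cell lysates were analysed by HPLC for intact compound and for released quercetin, and half-lives were derived from these measurements.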

[3] = Stability in P-gp over-expressing human MES-SA/Dx5 cells assessed as reduction in quercetin release up to 100 uM by HPLC analysis; type: ADME, cell-based; procedure, shortened: as §1
[4] = Half life in human MES-SA cells up to 100 uM by HPLC analysis; type: ADME, cell-based; procedure, shortened: as §1
[5] = Half life in P-gp over-expressing human MES-SA/Dx5 cells up to 100 uM by HPLC analysis; type: ADME, cell-based; procedure, shortened: as §1
Homo sapiens [6] = species: Homo sapiens; assay: Inhibition of P-gp in human MES-SA/Dx5 cells assessed as increase in doxorubicin accumulation at 5 uM after 30 mins by flow cytometry relative to control; type: cell-based
Homo sapiens [7] = species: Homo sapiens; assay: Activity at human P-gp expressed in membranes assessed as stimulation of P-gp ATPase activity at 100 uM after 40 mins in presence of MgATP by […] relative to control
Procedure, shortened: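 Human Pgp membrane, 25 µg, incubated at 37 °C with compound at 100 µM, alongside Na3VO4 (100 µM) and 0.1% DMSO solvent controls. Reaction was started with 5 mM MgATP and run 40 min at 37 °C. Leftover ATP was read as luciferase luminescence after 20 min at room temperature. Activity was taken as the luminescence drop relative to the Na3VO4 sample.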

Homo sapiens [8] = species: Homo sapiens; assay: Inhibition of P-gp in human MES-SA/Dx5 cells assessed as potentiation of doxorubicin-induced cytotoxicity by measuring fold reduction in doxorubicin EC50 at 5 uM after 72 hrs by MTT assay relative to untreated control; type: cell-based
Procedure, shortened: (§2)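 MES-SA/Dx5 cells were seeded at 5×10^3 per well in complete RPMI-1640 and left 24 h at 37 °C, 5% CO2. Anticancer drug was added at 0.0001–100 µM final, with or without modulator at 5 µM (1% DMSO), for 72 h. Viability was read by MTT at 570 nm and survival % was blank-corrected against 1% DMSO controls. IC50s came from survival curves. Fold reversal = IC50 untreated / IC50 with modulator. Three independent experiments were run, reported as mean ± SD.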

Homo sapiens [9] = species: Homo sapiens; assay: Inhibition of P-gp in human MES-SA/Dx5 cells assessed as potentiation of actinomycin D-induced cytotoxicity by measuring fold reduction in actinomycin D EC50 at 5 uM after 72 hrs by MTT assay relative to untreated control; type: cell-based; procedure, shortened: as §2
Homo sapiens [10] = species: Homo sapiens; assay: Inhibition of P-gp in human MES-SA/Dx5 cells assessed as potentiation of vinblastine-induced cytotoxicity by measuring fold reduction in vinblastine EC50 at 5 uM after 72 hrs by MTT assay relative to untreated control; type: cell-based; procedure, shortened: as §2
Homo sapiens [11] = species: Homo sapiens; assay: Inhibition of P-gp in human MES-SA/Dx5 cells assessed as potentiation of paclitaxel-induced cytotoxicity by measuring fold reduction in paclitaxel EC50 at 5 uM after 72 hrs by MTT assay relative to untreated control; type: cell-based; procedure, shortened: as §2
[12] = Inhibition of P-gp in human MES-SA/Dx5 cells assessed as potentiation of doxorubicin-induced cytotoxicity by measuring compound concentration required for reduction of doxorubicin IC50 by half after 72 hrs by MTT assay; type: cell-based; details: MES-SA/Dx5, 72 h
[13] = Inhibition of P-gp in human MES-SA/Dx5 cells assessed as potentiation of actinomycin D-induced cytotoxicity by measuring compound concentration required for reduction of actinomycin D IC50 by half after 72 hrs by MTT assay; type: cell-based; details: MES-SA/Dx5, 72 h
[14] = Inhibition of P-gp in human MES-SA/Dx5 cells assessed as potentiation of vinblastine-induced cytotoxicity by measuring compound concentration required for reduction of vinblastine IC50 by half after 72 hrs by MTT assay; type: cell-based; details: MES-SA/Dx5, 72 h
[15] = Inhibition of P-gp in human MES-SA/Dx5 cells assessed as potentiation of paclitaxel-induced cytotoxicity by measuring compound concentration required for reduction of paclitaxel IC50 by half after 72 hrs by MTT assay; type: cell-based; details: MES-SA/Dx5, 72 h

With O=C(O)CC[C@H](NCCOc1cc(O)c2c(=O)c(O)c(-c3ccc(O)c(O)c3)oc2c1)C(=O)O the Activity [1] was “Active”, the Stability [2] was “Stable” and the Stability [3] was “Stable”. For the same compound, the half-life [4] was 56 h, the half-life [5] was 56 h and the fold change (FC) (Homo sapiens [6]) was 2.1. It also gave a fold change (FC) (Homo sapiens [7]) of 2.8, a fold change (FC) (Homo sapiens [8]) of 22.3 and a fold change (FC) (Homo sapiens [9]) of 20.5. For the same compound, the fold change (FC) (Homo sapiens [10]) was 16.2, the fold change (FC) (Homo sapiens [11]) was 17.3 and the EC50 [12] was 2800 nM. For the same compound, the EC50 [13] was 2700 nM, the EC50 [14] was 2400 nM and the EC50 [15] was 2500 nM.
With O=c1c(O)c(-c2ccc(O)c(O)c2)oc2cc(O)cc(O)c12 the Activity [1] was “Active”, the fold change (FC) (Homo sapiens [8]) was 1.94 and the fold change (FC) (Homo sapiens [9]) was 3.06. It also gave a fold change (FC) (Homo sapiens [10]) of 2.75 and a fold change (FC) (Homo sapiens [11]) of 2.48.
In the case of O=C(O)CC[C@H](NC(=O)COc1cc(O)c2c(=O)c(O)c(-c3ccc(O)c(O)c3)oc2c1)C(=O)O, the Activity [1] is reported as “Active”, the Stability [2] is reported as “Stable” and the Stability [3] is reported as “Stable”. The half-life [4] was 30 h, the half-life [5] was 30 h and the fold change (FC) (Homo sapiens [6]) was 2.3. For the same compound, the fold change (FC) (Homo sapiens [7]) was 3.1, the fold change (FC) (Homo sapiens [8]) was 25.6 and the fold change (FC) (Homo sapiens [9]) was 48.4. For the same compound, the fold change (FC) (Homo sapiens [10]) was 26, the fold change (FC) (Homo sapiens [11]) was 34.6 and the EC50 [12] was 2200 nM. It also gave an EC50 [13] of 2300 nM, an EC50 [14] of 2500 nM and an EC50 [15] of 2100 nM.
